Data set [1] in a line: folding enthalpy; higher = less favourable; fluorescence melt of hairpins on a sequencing array, two-state fit. The conditions noted are these: sodium 0.088 M. Put shortly: (§1)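 To match UV melts, fitted temperatures were raised by 9.35 °C. These fits were bootstrapped two-state models that gave melting temperature and folding enthalpy, combined by inverse variance over four replicates. The input was normalised Cy3 fluorescence of library hairpins with annealed Cy3 and quencher oligos on a sequenced MiSeq flow cell, imaged in 50 mM Na-HEPES pH 8.0, 25 mM NaCl in 2.5 °C steps up to 60 °C.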

The nature of data set [2]: melting temperature; fluorescence melt of hairpins on a sequencing array, two-state fit, raised by 9.35 °C to match UV melts. The note with it: sodium 0.088 M. Put shortly:
as §1

Take GACTCGGCGAAAGCCGTC (((..(((....)))))): the folding enthalpy in data set [1] is -4.78 kcal/mol. Further, the Tm in data set [2] was 36.2 °C.

Consider GACTCGGGAAACCAAGTC ((((.((....)).)))), for which the folding enthalpy in data set [1] is -25 kcal/mol. For the same sequence, in data set [2], the Tm was 37.6 °C.

With GACTCGGGAAACCGAACC (..((((....))))..), in data set [1], the folding enthalpy was -9.35 kcal/mol. Further, the Tm in data set [2] was 22.6 °C.

Regarding GACTCGGGAAACCGGGTC (((.(((....))).))), the folding enthalpy in data set [1] was -40.6 kcal/mol. Moreover, the Tm in data set [2] is 55.1 °C.

Regarding GACTCTGGAAACGGAGTC (((((.(....).))))), the folding enthalpy in data set [1] was -46.5 kcal/mol. The Tm in data set [2] was 50.3 °C.

As to GACTGACGAAAGTCTGTC (((.(((....))).))), in data set [1], the folding enthalpy was -36.7 kcal/mol. Further, the Tm in data set [2] came to 54.9 °C.

In the case of GACTGAGGAAACCCAGTC (((((.(....).))))), the folding enthalpy in data set [1] was -33.7 kcal/mol. Moreover, in data set [2], the Tm was 44.8 °C.

For GACTGAGGAAACTCAGCC (.(((((....))))).), the folding enthalpy in data set [1] is -16.9 kcal/mol. Besides, the Tm in data set [2] was found to be 43.4 °C.

As to GACTGCACGAAAGTGGTC (((..(((....)))))), in data set [1], the folding enthalpy is -13.9 kcal/mol. The Tm in data set [2] is 35.3 °C.

In the case of GACTGCCGAAAGGCTGTC (((.(((....))).))), in data set [1], the folding enthalpy is -30.9 kcal/mol. Moreover, the Tm in data set [2] came out at 63.2 °C.

Consider GACTGCGAAAGCACCGTC ((((((....)))..))), for which the folding enthalpy in data set [1] was -10.7 kcal/mol. In data set [2], the Tm came to 37.6 °C.

Regarding GACTGCGAAAGCACGGTC ((((((....)))..))), in data set [1], the folding enthalpy was -12.4 kcal/mol. Further, the Tm in data set [2] is 42.4 °C.

As to GACTGCGAAAGCAGGGTC ((((((....)))..))), in data set [1], the folding enthalpy is -12.4 kcal/mol. Further, in data set [2], the Tm came out at 62.2 °C.

In the case of GACTGCGAAAGCAGGTC ((((((....))).))), the folding enthalpy in data set [1] is -13.1 kcal/mol. For the same sequence, the Tm in data set [2] amounted to 58.1 °C.

For the sequence GACTGCGAAAGCAGTGTC ((((((....)))..))), the folding enthalpy in data set [1] is -10.2 kcal/mol. Besides, in data set [2], the Tm turned out to be 58.6 °C.

For the sequence GACTGCGGAAACACAGTC (((((.(....).))))), the folding enthalpy in data set [1] was -26.8 kcal/mol. Further, in data set [2], the Tm was 47.4 °C.

In the case of GACTGCGGAAACGCAACC (..((((....))))..), in data set [1], the folding enthalpy was -9.21 kcal/mol. Further, the Tm in data set [2] amounted to 25.1 °C.

As to GACTGCGGAAACGCGGTC (((.(((....))).))), the folding enthalpy in data set [1] is -34.1 kcal/mol. Also, in data set [2], the Tm worked out at 63.5 °C.

For GACTGGGGAAACCCGGTC (((.(((....))).))), the folding enthalpy in data set [1] is -41.7 kcal/mol. In addition, in data set [2], the Tm was found to be 54.1 °C.

As for GACTGGGGAAACTCAGTC (((((.(....).))))), in data set [1], the folding enthalpy is -40.5 kcal/mol. In data set [2], the Tm worked out at 49.9 °C.

With GACTGGGGAAACTCGGTC (((.(.(....).).))), the folding enthalpy in data set [1] was -21.3 kcal/mol. Moreover, the Tm in data set [2] worked out at 38.5 °C.

In the case of GACTTACGAAAGTAGGTC (((.(((....))).))), the folding enthalpy in data set [1] was -27.5 kcal/mol. In addition, in data set [2], the Tm was 49.3 °C.

Regarding GACTTACGAAAGTAGTC (((.(((....)))))), the folding enthalpy in data set [1] is -26.8 kcal/mol. Also, the Tm in data set [2] amounted to 43.1 °C.

As to GACTTACGAAAGTATGTC (((.(((....))).))), the folding enthalpy in data set [1] was -32.9 kcal/mol. Moreover, the Tm in data set [2] is 47.8 °C.

For GACTTCCGAAAGGACGTC (((.(((....))).))), in data set [1], the folding enthalpy is -32.3 kcal/mol. Besides, the Tm in data set [2] is 48.9 °C.

Regarding GACTTCGGAAACGAAATC ((.((((....)))).)), the folding enthalpy in data set [1] is -22.9 kcal/mol. The Tm in data set [2] was 31.9 °C.

GACTTGCGAAAGCACGTC (((.(((....))).))): the folding enthalpy in data set [1] is -23.3 kcal/mol. For the same sequence, in data set [2], the Tm is 52.4 °C.

For GACTTGGGAAACCAAGTC (((((((....))))))), in data set [1], the folding enthalpy is -35.8 kcal/mol. The Tm in data set [2] is 62.3 °C.

With GACTTGGGAAACCAGGTC (((.(((....))).))), the folding enthalpy in data set [1] is -37 kcal/mol. Also, the Tm in data set [2] was determined as 46.4 °C.

On to GACTTTGGAAACAAGGTC (((.(((....))).))), for which, in data set [1], the folding enthalpy was -38.1 kcal/mol. In addition, the Tm in data set [2] came out at 41.8 °C.

Source of the values: the array DNA melting data of Ke et al. (doi:10.1101/2024.01.08.574731).
